Experiment [1] deals with LNCaP. Nature of the experiment: Cytotoxicity against human LNCAP cells. The class given is functional. The settings on record: read-out: ED50 (the source's name). The procedure, abridged: (§1)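 Panel of three human cancer lines (Lu1, LNCaP, MCF-7). Cytotoxicity expressed as ED50 in µg/mL.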
Experiment [2] has as its system MCF7. Nature of the experiment: Cytotoxicity against human MCF7 cells. Type of experiment: functional. The settings on record: read-out: ED50 (the source's name). In short, it runs like this:
as §1

Experiment [3] has as its system Lu1. The experiment in a line: Cytotoxicity against human Lu1 cells. The class given is functional. Conditions: read-out: ED50 (the source's name). The procedure, abridged:
as §1

For experiment [4], the system named is LNCaP. The experiment in a line: Inhibition of human LNCAP cells propagated in hollow fibers via intraperitoneal site of immunodeficient NCr nu/nu mouse at 10 to 40 mg/kg, ip once daily after 7 days of implantation relative to control. Type of experiment: functional. The settings on record: dose mg/kg 10-40. In short, it runs like this: (§2)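 In vivo hollow fiber model in immunodeficient mice. Fibers loaded with Lu1, LNCaP or MCF-7 cells were implanted subcutaneously or intraperitoneally. Vehicle or drug was given ip once daily at 10, 20 or 40 mg/kg on days 3-6 after implantation. Mice were sacrificed on day 7, and fibers were retrieved and analysed for growth inhibition versus vehicle.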

Experiment [5] deals with Lu1. The experiment in a line: Inhibition of human Lu1 cells propagated in hollow fibers via subcutaneous site of immunodeficient NCr nu/nu mouse at 10 to 40 mg/kg, ip once daily after 7 days of implantation. The class given is functional, organism-based. The procedure, abridged:
as §2

The test system of experiment [6] is MCF7. Nature of the experiment: Inhibition of human MCF7 cells propagated in hollow fibers via subcutaneous site of immunodeficient NCr nu/nu mouse at 10 to 40 mg/kg, ip once daily after 7 days of implantation. Type of experiment: functional, organism-based. In short, it runs like this:
as §2

In brackets after ≈: the same amount, converted by molar mass. Activity calls are given as the source filed them. The rule behind the calls is not given here.

Turning to `CC1(C)C=Cc2c(ccc3c2OCC2c4cc5c(cc4OC32)OCO5)O1` (stereo not given) [LEIOCARPIN], the EC50 with LNCaP [1], with MCF7 [2] and with Lu1 [3] was above 5 µg/mL throughout.
For the compound `CC1(C)C=Cc2c(c(O)cc3c2OC[C@@H]2c4cc5c(cc4O[C@H]32)OCO5)O1`, the EC50 in the experiment with LNCaP [1], with MCF7 [2] and with Lu1 [3] was above 5 µg/mL throughout.
Consider `COc1ccc([C@]2(O)COc3c(ccc4c3C=CC(C)(C)O4)C2)c(O)c1`, for which the EC50 in the experiment with LNCaP [1], in the experiment with MCF7 [2] and with Lu1 [3] was above 5 µg/mL throughout.
As to `COc1ccc([C@H]2COc3cc4c(c(O)c3C2=O)C=CC(C)(CCC=C(C)C)O4)c(O)c1O` (stereo partly drawn) [(3S)-ISODISCOLORANONE B], the EC50 in the experiment with LNCaP [1], in the experiment with MCF7 [2] and with Lu1 [3] was above 5 µg/mL in each case.
Turning to `COc1ccc([C@H]2COc3c(ccc4c3C=CC(C)(CCC=C(C)C)O4)C2)c(O)c1O` (stereo not given in full) [NITIDULIN], in the experiment on LNCaP [4], the “inhibition (INH)” value worked out at 49%. Also, the outcome in the experiment on Lu1 [5] and in the experiment with MCF7 [6] was inactive. Also, the values for the EC50 with LNCaP [1], in the experiment with MCF7 [2] and with Lu1 [3] were 4.1 µg/mL (≈ 9.7 µM), 3.5 µg/mL (≈ 8.28 µM) and 4.2 µg/mL (≈ 9.94 µM), respectively.
As to `CC1(C)C=Cc2c(c(O)cc3c2OCC(c2cc4c(cc2O)OCO4)C3)O1` (stereo not given) [LEIOCINOL], the EC50 in the experiment on LNCaP [1], with MCF7 [2] and in the experiment on Lu1 [3] was above 5 µg/mL each time.
Take `CC1(C)C=Cc2c(cc3c(c2O)C(=O)[C@@H](c2cc4c(cc2O)OCO4)CO3)O1` [(3S)-ISODISCOLORANONE A]: the EC50 in the experiment on LNCaP [1], in the experiment on MCF7 [2] and in the experiment on Lu1 [3] was above 5 µg/mL in each case.
`CC(C)=CCCC1(C)C=Cc2c(ccc3c2OCC(c2cc4c(cc2O)OCO4)C3)O1` (stereo not given) [NITIDULAN]: the EC50 in the experiment with LNCaP [1], in the experiment with MCF7 [2] and in the experiment on Lu1 [3] was above 5 µg/mL in each case.
Turning to `CC1(C)C=Cc2c(ccc3c2OCC(c2cc4c(cc2O)OCO4)C3)O1` (stereo not given) [LEIOCIN], the EC50 in the experiment with LNCaP [1], with MCF7 [2] and in the experiment with Lu1 [3] was above 5 µg/mL throughout.
Take `C=C(CO)[C@H]1Cc2c(ccc3c2O[C@@H]2COc4cc(OC)c(OC)cc4[C@]2(O)C3=O)O1` [DABINOL]: the figures for the EC50 in the experiment with LNCaP [1], in the experiment with MCF7 [2] and with Lu1 [3] were 5.4 µg/mL (≈ 12.7 µM), 13.1 µg/mL (≈ 30.7 µM) and 3.1 µg/mL (≈ 7.27 µM), respectively.
For `COc1ccc([C@H]2COc3c4c(cc(O)c3C2=O)OC(C)(CCC=C(C)C)C=C4)c(O)c1O` (stereo not given in full) [DISCOLORANONE], in that order: 6.4 µg/mL (≈ 14.1 µM), 3.6 µg/mL (≈ 7.96 µM) and 9.6 µg/mL (≈ 21.2 µM).
As to `COc1ccc(C2COc3c(ccc4c3C=CC(C)(CCC=C(C)C)O4)C2)c(O)c1` (stereo not given) [HEMINITIDULAN], the EC50 in the experiment with LNCaP [1], in the experiment with MCF7 [2] and in the experiment with Lu1 [3] was above 5 µg/mL in each case.
For `CC1(C)C=Cc2c(cc(O)c3c2OCC(c2cc4c(cc2O)OCO4)C3=O)O1` (racemic) [DISCOLORANONE A], the EC50 with LNCaP [1], with MCF7 [2] and in the experiment on Lu1 [3] was above 5 µg/mL throughout.
On to `C=C(CO)[C@H]1Cc2c(ccc3c2O[C@@H]2COc4cc(OC)c(OC)cc4[C@@H]2C3=O)O1` [AMORPHIGENIN], for which the EC50 is 7.9 µg/mL (≈ 19.2 µM) in the experiment on LNCaP [1], above 20 µg/mL with MCF7 [2] and 4.8 µg/mL (≈ 11.7 µM) in the experiment on Lu1 [3].

Source of the values: ChEMBL document CHEMBL1158116, “Prenylated flavonoids from the root bark of Berchemia discolor, a Tanzanian medicinal plant” (2006).
